Columns and labels:
Rattus norvegicus [1] = assay: (§1) Vocalization threshold value was measured in rat yeast induced hyperalgesia assay at a dose of 10 mg/kg for 8 hr.; assay type: functional
Method in brief: (§2)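 Female Sprague-Dawley rats, 50-60 g, groups of 10, fasted overnight. Brewer's yeast (5% in 0.1 mL) injected subplantar, then oral dosing in 1% methylcellulose. An air-driven piston (2 mm) presses the plantar surface of the normal and yeast-injected paws. The pressure that causes vocalization is read on a manometer in mmHg, tested 3 h after yeast. Normal vs inflamed paw compared by paired t test. Mean ± SEM.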

Rattus norvegicus [2] = assay: Plasma drug level was measured in rat yeast induced hyperalgesia assay in presence of indomethacin at a dose of 10 mg/kg for 4 hr.; assay type: functional
Method in brief: (§3)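 Rats are bled after the yeast hyperalgesia test. 50 μL plasma is mixed with an equal volume of 0.1 N HCl and injected directly on a C-18 reverse-phase HPLC column. Eluent is methanol/0.01 M phosphate pH 4 (65:35), 1.5 mL/min, with UV detection at 254 nm. Parent compound and indomethacin are quantified against standard calibration. Mean ± SEM, n=10.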

Rattus norvegicus [3] = assay: Vocalization threshold value was measured in rat yeast induced hyperalgesia assay at a dose of 10 mg/kg for 1 hr.; assay type: functional; method in brief: as §2
Rattus norvegicus [4] = assay: Compound was tested for hyperalgesia activity in rats after perorally administered at 1 hr; conditions: po
Rattus norvegicus [5] = assay: Analgesic activity was measured in rat yeast induced hyperalgesia assay at a dose of 10 mg/kg for 1 hr.; assay type: functional
Method in brief: (§4)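 Female Sprague-Dawley rats, 50-60 g, groups of 10, fasted overnight. Brewer's yeast (5% in 0.1 mL) injected subplantar. Compound given orally in 1% methylcellulose, 0.1 mL/10 g. Each group tested once, always 3 h after yeast. An animal counts as analgesic if vocalization needs ≥25 mmHg on the inflamed paw. Result is percent of animals analgesic.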

Rattus norvegicus [6] = assay: Plasma drug level was measured in rat yeast induced hyperalgesia assay in presence of indomethacin at a dose of 10 mg/kg for 1 hr.; assay type: functional; method in brief: as §3
Rattus norvegicus [7] = assay: Analgesic activity was measured in rat yeast induced hyperalgesia assay at a dose of 10 mg/kg for 4 hr.; assay type: functional; method in brief: as §4
Mus musculus [8] = assay: Compound was tested for […] activity in mice after perorally administered at 1 hr; assay type: functional; conditions: po
Rattus norvegicus [9] = assay: Vocalization threshold value was measured in rat yeast induced hyperalgesia assay at a dose of 10 mg/kg for 24 hr.; assay type: functional; method in brief: as §2
Rattus norvegicus [10] = assay: Analgesic activity was measured in rat yeast induced hyperalgesia assay at a dose of 10 mg/kg for 12 hr.; assay type: functional; method in brief: as §4
Rattus norvegicus [11] = assay: as §1; assay type: functional; remark: listed apart in the source
Mus musculus [12] = assay: Inhibition of phenylbenzoquinone writhing in mice was tested at the dose of 3 mg/kg for 2 hr; assay type: functional
Method in brief: (§5)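 Male CD-1 mice, 18-22 g, groups of 10, fasted overnight. Oral dose in 1% methylcellulose (0.1 mL/10 g) at set times before phenylbenzoquinone, 2.0 mg/kg ip. Writhes counted 5-15 min after PBQ. % inhibition = 100 − (drug mean/vehicle mean × 100).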

Rattus norvegicus [13] = assay: (§6) Vocalization threshold value was measured in rat yeast induced hyperalgesia assay at a dose of 10 mg/kg for 4 hr.; assay type: functional; method in brief: as §2
Rattus norvegicus [14] = assay: as §6; assay type: functional; remark: listed apart in the source
Rattus norvegicus [15] = assay: Analgesic activity was measured in rat yeast induced hyperalgesia assay at a dose of 10 mg/kg for 8 hr.; assay type: functional; method in brief: as §4
Mus musculus [16] = assay: Inhibition of phenylbenzoquinone writhing in mice was tested at the dose of 3 mg/kg for 1 hr; assay type: functional; method in brief: as §5
Rattus norvegicus [17] = assay: Plasma drug level was measured in rat yeast induced hyperalgesia assay in presence of indomethacin at a dose of 10 mg/kg for 24 hr.; assay type: functional; method in brief: as §3
Rattus norvegicus [18] = assay: Analgesic activity was measured in rat yeast induced hyperalgesia assay at a dose of 10 mg/kg for 24 hr.; assay type: functional; method in brief: as §4
Rattus norvegicus [19] = assay: Vocalization threshold value was measured in rat yeast induced hyperalgesia assay at a dose of 10 mg/kg for 12 hr.; assay type: functional; method in brief: as §2
Mus musculus [20] = assay: Inhibition of phenylbenzoquinone writhing in mice was tested at the dose of 3 mg/kg for 4 hr; assay type: functional; method in brief: as §5
Rattus norvegicus [21] = assay: Plasma drug level was measured in rat yeast induced hyperalgesia assay in presence of indomethacin at a dose of 10 mg/kg for 12 hr.; assay type: functional; method in brief: as §3
Rattus norvegicus [22] = assay: Plasma drug level was measured in rat yeast induced hyperalgesia assay in presence of indomethacin at a dose of 10 mg/kg for 8 hr.; assay type: functional; method in brief: as §3

Q: COc1ccc2c(c1)c(CC(=O)O)c(C)n2C(=O)c1ccc(Cl)cc1 [INDOMETHACIN] was tested. Which Inflamed (Rattus norvegicus [1]) did it give?
A: 28.4 mmHg

Q: What about the Drug level (Rattus norvegicus [2]) of the same molecule?
A: 38 µg/mL

Q: And the Inflamed (Rattus norvegicus [3])?
A: 30 mmHg

Q: What about the Normal (Rattus norvegicus [3]) of the same molecule?
A: 27.9 mmHg

Q: And the ED50 (Rattus norvegicus [4])?
A: 5 mg/kg

Q: What about the Analgesic (Rattus norvegicus [5]) of the same molecule?
A: 70%

Q: And the Drug level (Rattus norvegicus [6])?
A: 21 µg/mL

Q: What about the Analgesic (Rattus norvegicus [7]) of the same molecule?
A: 100%

Q: What about the ED50 (Mus musculus [8]) of the same molecule?
A: 3 mg/kg

Q: What about the Inflamed (Rattus norvegicus [9]) of the same molecule?
A: 16 mmHg

Q: And the Normal (Rattus norvegicus [9])?
A: 22.4 mmHg

Q: What about the Analgesic (Rattus norvegicus [10]) of the same molecule?
A: 0%

Q: What about the Normal (Rattus norvegicus [11]) of the same molecule?
A: 28.4 mmHg

Q: And the Writhes (Mus musculus [12])?
A: 38.3

Q: What about the inhibition in vivo at 3 mg/kg (Mus musculus [12]) of the same molecule?
A: 16%

Q: What about the Normal (Rattus norvegicus [13]) of the same molecule?
A: 26.8 mmHg

Q: And the Inflamed (Rattus norvegicus [14])?
A: 32 mmHg

Q: And the Analgesic (Rattus norvegicus [15])?
A: 40%

Q: What about the Writhes (Mus musculus [16]) of the same molecule?
A: 4.8

Q: And the inhibition in vivo at 3 mg/kg (Mus musculus [16])?
A: 89%

Q: And the Drug level (Rattus norvegicus [17])?
A: 3.3 µg/mL

Q: And the Analgesic (Rattus norvegicus [18])?
A: 0%

Q: What about the Inflamed (Rattus norvegicus [19]) of the same molecule?
A: 15.6 mmHg

Q: And the Normal (Rattus norvegicus [19])?
A: 24.4 mmHg

Q: And the Writhes (Mus musculus [20])?
A: 32.9

Q: And the inhibition in vivo at 3 mg/kg (Mus musculus [20])?
A: 28%

Q: What about the Drug level (Rattus norvegicus [21]) of the same molecule?
A: 9.8 µg/mL

Q: And the Drug level (Rattus norvegicus [22])?
A: 21 µg/mL

Reference: ChEMBL document CHEMBL1123877, “Metabolic synthesis of arylacetic acid antiinflammatory drugs from arylhexenoic acids. 2. Indomethacin” (1987)
